The values below come from ChEMBL document CHEMBL1122203, “Potential tumor- or organ-imaging agents. 23. Sterol esters of iopanoic acid” (J Med Chem, 1982).

For data set [1], the system named is Rattus norvegicus. The experiment in a line: Evaluated for distribution at 24 hours after intravenous administration in liver of female Sprague Dawley rats. The note with it: in vivo. The format is ADME, organism-based. Summed up: (§1)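 Radioiodinated compound solubilized in Tween (2–3% clear solution) and given intravenously to adult female Sprague-Dawley rats, 200–250 g; 5–30 µCi per animal, 4–5 rats per group. Killed by exsanguination under ether anesthesia; organs blotted, adrenal cortex dissected from medulla, weighed samples gamma-counted (84% efficiency). Expressed as percent administered dose per gram tissue ± SEM.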

For data set [2], the system named is Rattus norvegicus. In words: Evaluated for distribution at 24 hours after intravenous administration in ovary of female Sprague Dawley rats. The format is ADME, organism-based, Female gonad. The note with it: in vivo. Put shortly:
as §1

Data set [3] concerns Rattus norvegicus. The experiment in a line: Evaluated for distribution at 24 hours after intravenous administration in thyroid of female Sprague Dawley rats. Format: ADME, organism-based, Thyroid gland. To be noted: in vivo. Put shortly:
as §1

In data set [4] the test system is Rattus norvegicus. In words: Evaluated for distribution at 0.5 hr after intravenous administration in adrenal cortex of female Sprague Dawley rats. Format: ADME, organism-based. The note with it: in vivo. Summed up: as §1
The subject of data set [5] is Rattus norvegicus. The experiment in a line: Evaluated for distribution at 0.5 hr after intravenous administration in blood of female Sprague Dawley rats. The format is ADME, organism-based. The note with it: in vivo. Summed up:
as §1

The subject of data set [6] is Rattus norvegicus. The experiment in a line: Evaluated for distribution at 0.5 hr after intravenous administration in liver of female Sprague Dawley rats. The note with it: in vivo. Format: ADME, organism-based. Put shortly: as §1
In data set [7] the test system is Rattus norvegicus. In words: Evaluated for distribution at 0.5 hr after intravenous administration in ovary of female Sprague Dawley rats. Format: ADME, organism-based, Female gonad. To be noted: in vivo. Put shortly: as §1
Data set [8] concerns Rattus norvegicus. In words: Evaluated for distribution at 0.5 hr after intravenous administration in thyroid of female Sprague Dawley rats. Format: ADME, organism-based, Thyroid gland. The note with it: in vivo. Summed up:
as §1

The test system of data set [9] is Rattus norvegicus. The experiment in a line: Evaluated for distribution at 24 hours after intravenous administration in adrenal cortex of female Sprague Dawley rats. Format: ADME, organism-based. To be noted: in vivo. Summed up:
as §1

Data set [10] can be described thus: Percent lipid extracted at 0.5 hr from adrenal […] using CHCl3/CH3OH. Format: ADME, tissue-based. Summed up: (§2)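 Same iv dosing of radioiodinated ester in Tween to female Sprague-Dawley rats. At 0.5 or 24 h, plasma, adrenal cortex and liver were extracted with CHCl3/CH3OH. Radioactivity in the lipid extract was counted and reported as percent of tissue radioactivity extractable, ± SE.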

A short description of data set [11]: Percent lipid extracted at 0.5 hr from […] using CHCl3/CH3OH. Format: ADME, cell-free. Summed up: as §2
Data set [12] is described as follows: Percent lipid extracted at 0.5 hr from liver using CHCl3/CH3OH. The format is ADME, tissue-based. Summed up:
as §2

Data set [13] can be described thus: Percent lipid extracted at 24 hours from adrenal cortex using CHCl3/CH3OH. Format: ADME, tissue-based. Summed up: as §2
Data set [14] in a line: Percent lipid extracted at 24 hours from plasma using CHCl3/CH3OH. Format: ADME, cell-free. Put shortly: as §2
The nature of data set [15]: Percent lipid extracted at 24 hr from liver using CHCl3/CH3OH. Format: ADME, tissue-based. Summed up: as §2
Data set [16] in a line: Percent parent compound extracted at 0.5 hr from adrenal cortex using CHCl3/CH3OH. The format is ADME, tissue-based. Summed up:
(§3)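 Lipid extracts from plasma, adrenal cortex and liver taken at 0.5 or 24 h after iv dosing were run on TLC beside unlabeled ester reference (iodine vapor). Eluents were petroleum ether/diethyl ether 7:2 for the cholesteryl ester and benzene/ethyl acetate 9:1 for the others, developed 14.5 cm. Plates were cut into 1-cm strips and counted; parent given as percent of extractable radioactivity.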

Data set [17] is described as follows: Percent parent compound extracted at 0.5 hr from liver using CHCl3/CH3OH. The format is ADME, tissue-based. Put shortly:
as §3

Data set [18] in a line: Percent parent compound extracted at 0.5 hr from plasma using CHCl3/CH3OH. The note with it: read-out: Extracted. The format is ADME, cell-free. Summed up:
as §3

A short description of data set [19]: Percent parent compound extracted at 24 hours from adrenal cortex using CHCl3/CH3OH. Format: ADME, tissue-based. Put shortly:
as §3

The nature of data set [20]: Percent parent compound extracted at 24 hours from liver using CHCl3/CH3OH. Format: ADME, tissue-based. Put shortly: as §3
Data set [21] in a line: Percent parent compound extracted at 24 hours from plasma using CHCl3/CH3OH. Format: ADME, cell-free. The note with it: read-out: Extracted. Summed up: as §3
Data set [22] concerns Rattus norvegicus. In words: Evaluated for distribution at 24 hours after intravenous administration in blood of female Sprague Dawley rats. Format: ADME, organism-based. The note with it: in vivo. Put shortly: as §1

The structures appear in SMILES notation.

Take `CCC(Cc1c(I)cc(I)c(N)c1I)C(=O)OC1CCC2(C)C(=CCC3C2CCC2(C)C(C(C)=O)CCC32)C1` (stereo unspecified): the Distribution turned out to be 0.386% with Rattus norvegicus [1]; 1.085% in the data set with Rattus norvegicus [2]; 156.7% in the data set on Rattus norvegicus [3]; 23.083% with Rattus norvegicus [4]; 1.727% in the data set on Rattus norvegicus [5]; 5.214% with Rattus norvegicus [6]. The Distribution is recorded as 2.126% in the data set on Rattus norvegicus [7], 0.945% in the data set on Rattus norvegicus [8], 4.256% with Rattus norvegicus [9] and 0.039% with Rattus norvegicus [22]. Moreover, the Extracted stood at 89.5% in data set [10]; 86.7% in [11]; 87.6% in data set [12]; 87.3% in data set [13]; 60% in [14]; 76.1% in [15]. The Extracted in [16] is 92.1%; in data set [17], 89.2%; in data set [19] it was 68.2%; in data set [20], 69.1%. Moreover, the remaining at 0.5 h in data set [18] was determined as 91.9%. In addition, in data set [21], the remaining at 24 h was found to be 44.6%.
Regarding `CCC(Cc1c(I)cc(I)c(N)c1I)C(=O)OC1CCC2(C)C(=CCC3C2CCC2(C)C(C(C)CCCC(C)C)CCC32)C1` (stereo unspecified), the Distribution was 6.59% with Rattus norvegicus [1]; 24.542% in the data set with Rattus norvegicus [2]; 3.571% in the data set on Rattus norvegicus [3]; 4.9% with Rattus norvegicus [4]; 5.191% with Rattus norvegicus [5]; 4.035% with Rattus norvegicus [6]. Moreover, the Distribution came out at 5.161% in the data set with Rattus norvegicus [7], 0.868% in the data set with Rattus norvegicus [8], 11.029% in the data set with Rattus norvegicus [9] and 0.696% in the data set with Rattus norvegicus [22]. The Extracted in data set [10] was 83.1%; in [11] it was 83.4%; in [12] it was 87.2%; in data set [13] it was 92.1%; in data set [14], 85.8%; in [15], 91.2%. Further, the Extracted in data set [16] was found to be 96.9%; in data set [17], 97.8%; in data set [19] it was 96.9%; in data set [20], 97.8%. Moreover, the remaining at 0.5 h in data set [18] was determined as 96%. Also, in data set [21], the remaining at 24 h stood at 96.1%.
Regarding `CCC(Cc1c(I)cc(I)c(N)c1I)C(=O)OC1CCC2(C)C(=CCC3C4CCC(=O)C4(C)CCC32)C1` (stereo unspecified), the Distribution with Rattus norvegicus [1] amounted to 0.108%; in the data set on Rattus norvegicus [2], 1.205%; in the data set on Rattus norvegicus [3] it was 143.74%; in the data set with Rattus norvegicus [4], 15.38%; in the data set with Rattus norvegicus [5], 1.275%; in the data set with Rattus norvegicus [6], 3.612%. Moreover, the Distribution is reported as 1.886% in the data set on Rattus norvegicus [7], 1.392% in the data set with Rattus norvegicus [8], 3.958% with Rattus norvegicus [9] and 0.085% in the data set with Rattus norvegicus [22]. Besides, the Extracted was 85.5% in [10]; 63.1% in data set [11]; 81.5% in data set [12]; 83.4% in data set [13]; 64.2% in data set [14]; 61.8% in [15]. The Extracted in data set [16] is reported as 83.4%; in data set [17] it was 61.8%; in [19], 16.8%; in data set [20], 42.5%. For the same compound, the remaining at 0.5 h in data set [18] worked out at 64.2%. In [21], the remaining at 24 h came to 38%.
